Results published in publication PMC7821153 (Chemical Biology & Drug Design, 2020).

Assays:
Assay type in all cases: cell-based
[1] = Cellular cytotoxicity, ATP-dependent luminescence assay
How it was run: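 Cytotoxicity measured by ATP-dependent luminescence, with CC50 derived. Values are from three independent experiments (n = 3), and standard deviations are reported.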

WT HIV-1 = experiment: Single-round infectivity assay, WT RT vector; conditions: for EC50: Human immunodeficiency virus 1, read-out: EC50 WT; for TI (therapeutic index): calculated from CC50 and WT EC50
How it was run: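 Single-round infection with an HIV-1-based vector (pNLNgoMIVR-ΔENV.LUC, Env-deleted, luciferase-carrying) with wild-type RT, used to derive EC50. Therapeutic index is calculated from CC50 (ATP-dependent luminescence assay) and wild-type EC50. Three independent experiments (n = 3), with standard deviations.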

[2] = system: HIV-1 NNRTI-resistant mutant L100I; experiment: Single-round infectivity assay, L100I; conditions: Human immunodeficiency virus 1, read-out: EC50 L100I
How it was run: (§1)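 Single-round infection with the HIV-1-based vector pNLNgoMIVR-ΔENV.LUC (Env-deleted, luciferase-carrying) bearing the indicated RT mutation(s), used to derive EC50. The mutant vectors are previously described constructs.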

[3] = system: HIV-1 NNRTI-resistant mutant K103N; experiment: Single-round infectivity assay, K103N; conditions: Human immunodeficiency virus 1, read-out: EC50 K103N
How it was run: as §1

[4] = system: HIV-1 NNRTI-resistant mutant E138K; experiment: Single-round infectivity assay, E138K; conditions: Human immunodeficiency virus 1, read-out: EC50 E138K
How it was run: as §1

[5] = system: HIV-1 NNRTI-resistant mutant Y181C; experiment: Single-round infectivity assay, Y181C; conditions: Human immunodeficiency virus 1, read-out: EC50 Y181C
How it was run: as §1

[6] = system: HIV-1 NNRTI-resistant mutant Y188L; experiment: Single-round infectivity assay, Y188L; conditions: Human immunodeficiency virus 1, read-out: EC50 Y188L
How it was run: as §1

[7] = system: HIV-1 NNRTI-resistant mutant H221Y; experiment: Single-round infectivity assay, H221Y; conditions: Human immunodeficiency virus 1, read-out: EC50 H221Y
How it was run: as §1

[8] = system: HIV-1 NNRTI-resistant mutant K103N/Y181C; experiment: Single-round infectivity assay, K103N/Y181C; conditions: Human immunodeficiency virus 1, read-out: EC50 K103N/Y181C
How it was run: as §1

[9] = system: HIV-1 NNRTI-resistant mutant G190A; experiment: Single-round infectivity assay, G190A; conditions: read-out: EC50 G190A; single-round infection, n = 3
How it was run: as §1

[10] = system: HIV-1 NNRTI-resistant mutant M230L; experiment: Single-round infectivity assay, M230L; conditions: Human immunodeficiency virus 1, read-out: EC50 M230L
How it was run: as §1

[11] = system: HIV-1 NNRTI-resistant mutant P236L; experiment: Single-round infectivity assay, P236L; conditions: read-out: EC50 P236L; single-round infection, n = 3
How it was run: as §1

[12] = system: HIV-1 NNRTI-resistant mutant L100I/K103N; experiment: Single-round infectivity assay, L100I/K103N; conditions: Human immunodeficiency virus 1, read-out: EC50 L100I/K103N
How it was run: as §1

[13] = system: HIV-1 NNRTI-resistant mutant K103N/P225H; experiment: Single-round infectivity assay, K103N/P225H; conditions: Human immunodeficiency virus 1, read-out: EC50 K103N/P225H
How it was run: as §1

[14] = system: HIV-1 NNRTI-resistant mutant V106A/G190A/F227L; experiment: Single-round infectivity assay, V106A/G190A/F227L; conditions: Human immunodeficiency virus 1, read-out: EC50 V106A/G190A/F227L
How it was run: as §1

[15] = system: HIV-1 DOR-resistant mutant V106A/F227L/L234I; experiment: Single-round infectivity assay, V106A/F227L/L234I; conditions: read-out: EC50 V106A/F227L/L234I; single-round infection, n = 3
How it was run: as §1

[16] = system: HIV-1 RT-resistant mutant D67E; experiment: Single-round infectivity assay, D67E; conditions: read-out: EC50 D67E; single-round infection, n = 3
How it was run: as §1

[17] = system: HIV-1 RT-resistant mutant K101E; experiment: Single-round infectivity assay, K101E; conditions: Human immunodeficiency virus 1, read-out: EC50 K101E
How it was run: as §1

[18] = system: HIV-1 RT-resistant mutant K101E/M184I; experiment: Single-round infectivity assay, K101E/M184I; conditions: read-out: EC50 K101E/M184I; single-round infection, n = 3
How it was run: as §1

[19] = system: HIV-1 RT-resistant mutant K101E/M184V; experiment: Single-round infectivity assay, K101E/M184V; conditions: read-out: EC50 K101E/M184V; single-round infection, n = 3
How it was run: as §1

Row | Compound | CC50 [1] [nM] | EC50 (WT HIV-1) [nM] | TI (therapeutic index) (WT HIV-1) | EC50 [2] [nM] | EC50 [3] [nM] | EC50 [4] [nM] | EC50 [5] [nM] | EC50 [6] [nM] | EC50 [7] [nM] | EC50 [8] [nM] | also measured
1 | Cc1cc(/C=C/C#N)cc(C)c1Nc1ncc(N)c(Nc2c(C)cc(/C=C/C#N)cc2C)n1 [Compound 6, (2E,2′E)‐3,3′‐(((5‐aminopyrimidine‐2,4‐diyl)bis(azanediyl))bis(3,5‐dimethyl‐4,1‐phenylene))diacrylonitrile] | 44900 ± 600 | 27.2 ± 3.3 | 1,651 | 3640 | 75.5 ± 5.6 | 1070 ± 60 | 2760 ± 580 | > 5000 | 79.2 ± 6.4 | > 5000 | 
2 | Cc1cc(/C=C/C#N)cc(C)c1Nc1nc(Nc2ccc3cc(C#N)ccc3c2)ncc1N [Compound 7, (E)‐6‐((5‐amino‐4‐((4‐(2‐cyanovinyl)‐2,6‐dimethylphenyl)amino)pyrimidin‐2‐yl)amino)‐2‐naphthonitrile] | 23000 ± 2300 | 2.3 ± 0.3 | 10,000 | 4.5 ± 0.4 | 4 ± 0.8 | 27.6 ± 2.4 | 15.6 ± 2 | 152 ± 21.3 | 2.8 ± 0.2 | 156 ± 12.7 | EC50 [9]: 1.4 ± 0.1 nM; EC50 [10]: 21.4 ± 4.2 nM; EC50 [11]: 1.2 ± 0.3 nM; EC50 [12]: 265 ± 5.9 nM; EC50 [13]: 25.3 ± 3 nM; EC50 [14]: 5.2 ± 1 nM; EC50 [15]: 3.5 ± 0.2 nM; EC50 [16]: 9.7 ± 1.2 nM; EC50 [17]: 9.9 ± 2 nM; EC50 [18]: 9.4 ± 0.4 nM; EC50 [19]: 3 ± 0.3 nM
3 | Cc1cc(/C=C/C#N)cc(C)c1Nc1nc(Nc2ccc3cc(/C=C/C#N)ccc3c2)ncc1N [Compound 8, (E)‐3‐(4‐((5‐amino‐2‐((6‐((E)‐2‐cyanovinyl)naphthalen‐2‐yl)amino)pyrimidin‐4‐yl)amino)‐3,5‐dimethylphenyl)acrylonitrile] | 10800 ± 700 | 6.8 ± 0.6 | 1,588 | 242 ± 35.4 | 121 ± 9.7 | 534 ± 27.1 | 264 ± 15.9 | 3070 | 18.7 ± 2.5 | 1990 | 
4 | Cc1cc(/C=C/C#N)cc(C)c1Nc1ncc2ncn(-c3c(C)cc(/C=C/C#N)cc3C)c2n1 [Compound 9, (E)‐3‐(4‐((9‐(4‐((E)‐2‐cyanovinyl)‐2,6‐dimethylphenyl)‐9H‐purin‐2‐yl)amino)‐3,5‐dimethylphenyl)acrylonitrile] | 192000 ± 11000 | 10.4 ± 0.6 | 18,423 | 156 ± 30.6 | 48 ± 4.2 | 150 ± 6.9 | > 5000 | > 5000 | 19.4 ± 2.2 | > 5000 | 
5 | Cc1cc(/C=C/C#N)cc(C)c1-n1cnc2cnc(Nc3ccc4cc(/C=C/C#N)ccc4c3)nc21 [Compound 11, (E)‐3‐(6‐((9‐(4‐((E)‐2‐cyanovinyl)‐2,6‐dimethylphenyl)‐9H‐purin‐2‐yl)amino)naphthalen‐2‐yl)acrylonitrile] | 17100 ± 800 | 10.2 ± 1.9 | 1,676 | 78 ± 11.7 | 232 ± 22.3 | > 5000 | > 5000 | > 5000 | 17.1 ± 2.1 | > 5000 | 
